Inconclusive results are not listed.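 The calls were made as follows, unless noted: active = growth inhibition above 25% in both replicates, a cutoff set 3 SD above the mean; inconclusive = above 25% in only one replicate; inactive = the rest.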
Legend:
[1] = S. cerevisiae growth inhibition in permissive medium (OD615), pilot counter-assay for S. cerevisiae lifespan shortening project, permissive growth control (AID 705); conditions: OD615, 24 h, at 10 µM, hits give high values
Outline: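 System – S. cerevisiae with engineered DeaD lifespan system · Buffer or medium – SC raffinose/galactose permissive medium · Schedule – cells pre-grown 4 h, then 24 h compound exposure, 30 °C humidified · Technique – culture turbidity as optical density at 615 nm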

[2] = S. cerevisiae growth inhibition in restrictive medium, OD615, pilot screen, restrictive growth control, yeast lifespan reduction project (AID 706;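 active = growth inhibition above a set limit, 3 SD over mean compound inhibition, in both replicates, cut at about 43% in these data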;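 also: modified DeaD lifespan yeast strain shifted to restrictive glucose medium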); conditions: OD615, 48 h, at 10 µM, hits give high values
Outline: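 Material: engineered S. cerevisiae DeaD strain / Medium: glucose-based CSMM-D restrictive medium / Compound: single dose of 10 µM compound final, 0.25% DMSO / Timing: 4 h pre-incubation, 48 h exposure at 30 °C / Technique: OD615 absorbance reading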

[3] = doxorubicin toxicity protection in MRP-1 cells – H69AR cells, CellTiter-Glo, duplicate, MRP-1 activator project, pilot screen (AID 807;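 active = viability increase at or above a cutoff of the median across tested compounds plus 3 SD, cut at about 8.5% in these data, passing the limit was not always enough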;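 also: compound pretreatment 18-22 h then 72 h combined with doxorubicin; 0% = doxorubicin alone and 100% = vehicle without doxorubicin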); conditions: H69AR viability with doxorubicin, CellTiter-Glo luminescence; at 10 µM; hits give high values
[4] = viability of HCT116 without oncogenic beta-catenin – human colon tumor cells, pilot screen (AID 823;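 active = cell viability at or below a set limit in both duplicate runs, the limit being the all-compound median minus 4 SD, cut at about 23% in these data, passing the limit was not always enough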;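 also: 0% = wells killed by 20 µM Hyamine and 100% = untreated DMSO cell wells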); conditions: HCT116 beta-catenin knockout viability, CellTiter-Glo, 60 h; at 10 µM; hits give low values
[5] = viability of PTEN-null HCT116 cells – cell-based, HCT116 clonal line, CellTiter-Glo, pilot screen (AID 824;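 active = viability at or below 27.92% in each of two runs, the all-compound median minus 4 SD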;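 also: 0% = 20 µM Hyamine control and 100% = vehicle cell control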); conditions: HCT116 PTEN-deleted viability, 60 h, at 10 µM, hits give low values
[6] = RAM pathway blockade in budding yeast – dse1pr::URA3 reporter, 5-FOA selection, pilot screen (AID 869;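 active = inhibition over a set limit, the all-compound mean plus 3 SD, in both replicate runs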;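 also: 0% = DMSO wells with no growth and 100% = 10 µM 1-NA-PP1 with full growth; RAM network block rescues cells from 5-FOA so hits raise OD615 growth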); conditions: S. cerevisiae dse1pr::URA3 5-FOA growth, OD615, 2 d; at 10 µM; hits give high values; strain carries analog-sensitive mutant Cbk1 kinase
[7] = RAM signaling pathway blockade in yeast – S. cerevisiae, Pdr1DBD-CYC8 efflux-inhibited sensitized strain, primary screen (AID 1298;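 active = RAM network inhibition above 8.4% in each of two replicates, 3 SD over the compound average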;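 also: 0% = DMSO untreated cells without growth and 100% = 10 µM 1-NA-PP1 full growth; higher means more yeast growth rescued from 5-FOA killing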); conditions: S. cerevisiae cbk1-as DSE1-URA3 strain, 5-FOA growth OD615, 2 d; at 50 µM; hits give high values

Cc1cc(Nc2ccc(C(C)C)cc2)n2ncnc2n1
inactive: growth inhibition [1] -6.6% | growth inhibition [2] 7.39% | viability increase [3] -0.35% | viability [4] 95.2% | viability [5] 85.2% | inhibition [6] 0.465% | RAM network inhibition [7] 5.75%

O=C(CCS(=O)(=O)c1cccc2nonc12)NCCc1ccccc1
inactive: growth inhibition [1] -9.93% | growth inhibition [2] -23.2% | viability increase [3] -3.1% | viability [4] 103% | viability [5] 99.1% | inhibition [6] 4.24% | RAM network inhibition [7] 5.03%

CN(C(=O)c1cnc2n(c1=O)CCS2)C1CCCCC1
inactive: growth inhibition [1] -9.04% | growth inhibition [2] -5.85% | viability increase [3] -0.01% | viability [4] 105% | viability [5] 110% | inhibition [6] 1.5% | RAM network inhibition [7] 3.96%

Cc1ccc2oc(=O)c3cnn(CC(=O)N(CCC(C)C)Cc4ccco4)c3c2c1
inactive: growth inhibition [1] -4.76% | growth inhibition [2] -1.21% | viability increase [3] -3.21% | viability [4] 88.5% | viability [5] 87.3% | inhibition [6] 0.29% | RAM network inhibition [7] 5.23%

COc1cc(C(=O)N2CCN(C(=O)c3ccco3)CC2)cc(OC)c1OC
inactive: growth inhibition [1] -7.33% | growth inhibition [2] -2.3% | viability increase [3] -0.58% | viability [4] 100% | viability [5] 97.5% | inhibition [6] 0.16% | RAM network inhibition [7] 6.85%

CCCSC1=N/C(=C\c2ccsc2)C(=O)S1
inactive: growth inhibition [1] -10.5% | growth inhibition [2] -3.12% | viability increase [3] -0.76% | viability [4] 95.1% | viability [5] 99.2% | inhibition [6] 0.72% | RAM network inhibition [7] 9.91%

COC(=O)C1=C(C)N(C)C(=O)NC1c1ccc(O)c(OC)c1 (configuration not stated)
inactive: growth inhibition [1] 0.58% | growth inhibition [2] -7.74% | viability increase [3] -0.98% | viability [4] 105% | viability [5] 98.9% | inhibition [6] 0.425% | RAM network inhibition [7] 6.2%

Cc1cc(Nc2cccc(C)c2C)n2nc(C)nc2n1
inactive: growth inhibition [1] -17% | growth inhibition [2] -8.21% | viability increase [3] -1.13% | viability [4] 102% | viability [5] 98.3% | inhibition [6] 1.25% | RAM network inhibition [7] 3.39%

CC(=O)N1CCc2c(sc(NC(=O)CN3C(=O)CCC3=O)c2C(N)=O)C1
inactive: growth inhibition [1] -11.6% | growth inhibition [2] -14.8% | viability increase [3] -1.16% | viability [4] 100% | viability [5] 99.3% | inhibition [6] 1.53% | RAM network inhibition [7] 2.93%

Cc1cc(C)cc(N(CC(=O)N2CCN(c3ccccc3)CC2)S(=O)(=O)c2c(C)noc2C)c1
inactive: growth inhibition [1] -14.4% | growth inhibition [2] -10.2% | viability increase [3] -3.46% | viability [4] 62.6% | viability [5] 67.5% | inhibition [6] 0.57% | RAM network inhibition [7] 6.09%

Clc1ccc(Cc2nnc(-c3ccccc3Br)o2)cc1
inactive: growth inhibition [1] 1.55% | growth inhibition [2] -0.37% | viability increase [3] 4.88% | viability [4] 101% | viability [5] 91.3% | inhibition [6] -0.5% | RAM network inhibition [7] 3.39%

COC(=O)c1ccc(C2C(C(=O)Nc3ccc(C)cc3C)=C(C)Nc3ncnn32)cc1 (configuration not stated)
inactive: growth inhibition [1] 2.06% | growth inhibition [2] 9.76% | viability increase [3] -2.32% | viability [4] 97.2% | viability [5] 92.9% | inhibition [6] 2.46% | RAM network inhibition [7] 8.36%

O=C(NCCc1ccc(Cl)cc1)c1cnc2n(c1=O)CCS2
inactive: growth inhibition [1] -1.75% | growth inhibition [2] -8.11% | viability increase [3] 3.85% | viability [4] 95% | viability [5] 92.1% | inhibition [6] 0.37% | RAM network inhibition [7] 9.74%

CCOC(=O)N1CCC(Nc2cc(C)nc3c(-c4ccccc4OC)c(C)nn23)CC1
inactive: growth inhibition [1] -2.85% | growth inhibition [2] -0.57% | viability increase [3] -6.98% | viability [4] 81.3% | viability [5] 67.8% | inhibition [6] 0.325% | RAM network inhibition [7] 4.72%

COc1cc2[nH]c(=O)n(CCC(=O)NCc3cccnc3)c(=O)c2cc1OC
inactive: growth inhibition [1] -19.1% | growth inhibition [2] -23.9% | viability increase [3] -1.46% | viability [4] 98.7% | viability [5] 95.8% | inhibition [6] 2.92% | RAM network inhibition [7] 2.26%

CCSc1nnc(-c2ccc(Cl)cc2Cl)o1
inactive: growth inhibition [1] -10.3% | growth inhibition [2] -5.92% | viability increase [3] -5.13% | viability [4] 83.5% | viability [5] 85.4% | inhibition [6] 1.65% | RAM network inhibition [7] 2.2%

O=C(NCC1COc2ccccc2O1)C1CCC(CNc2c(N3CCCCC3)c(=O)c2=O)CC1 (configuration not stated)
inactive: growth inhibition [1] -8.76% | growth inhibition [2] -9.54% | viability increase [3] 0.01% | viability [4] 88.6% | viability [5] 86.4% | inhibition [6] 2.89% | RAM network inhibition [7] 4.02%

Cc1n[nH]c(C)c1S(=O)(=O)N(CC(=O)NC1CCCC1)c1ccc(C(C)C)cc1
inactive: growth inhibition [1] -7.41% | growth inhibition [2] 9.02% | viability increase [3] -3.3% | viability [4] 80.3% | viability [5] 76.9% | inhibition [6] 0.63% | RAM network inhibition [7] 3.37%

Cc1nc2ccccc2c2oc(C(=O)NCCN3CCN(C)CC3)cc12
inactive: growth inhibition [1] -12.1% | growth inhibition [2] -15.1% | viability increase [3] -1.69% | viability [4] 89.4% | viability [5] 98.8% | inhibition [6] 1.64% | RAM network inhibition [7] 3.28%

COc1ccc(-c2oc(/N=C/N3CCOCC3)c(C#N)c2-c2ccc(OC)cc2)cc1
inactive: growth inhibition [1] -10.1% | growth inhibition [2] -18.7% | viability increase [3] -0.81% | viability [4] 88.6% | viability [5] 83.4% | inhibition [6] 2.25% | RAM network inhibition [7] 2.33%

Cc1cccc(NC(=O)CSc2nnc(-c3ccccc3)n2N)c1
inactive: growth inhibition [1] -0.87% | growth inhibition [2] 0.675% | viability increase [3] -1.81% | viability [4] 100% | viability [5] 98.9% | inhibition [6] 1.93% | RAM network inhibition [7] 4.31%

CC(C)CCn1c(SCC(N)=O)nc2c1c(=O)n(C)c(=O)n2C
inactive: growth inhibition [1] -11.8% | growth inhibition [2] -14.9% | viability increase [3] 0.12% | viability [4] 103% | viability [5] 102% | inhibition [6] -0.76% | RAM network inhibition [7] 2%

CCOC(=O)NC(Nc1nnc(SCC)s1)(C(F)(F)F)C(F)(F)F
inactive: growth inhibition [1] -3.14% | growth inhibition [2] 2.81% | viability increase [3] -2.85% | viability [4] 89.8% | viability [5] 91% | inhibition [6] 1.5% | RAM network inhibition [7] 3.2%

CC(C)c1nnc(NC(=O)CCN2C(=O)c3ccccc3C2=O)s1
inactive: growth inhibition [1] -11.7% | growth inhibition [2] -0.03% | viability increase [3] 0.32% | viability [4] 104% | viability [5] 106% | inhibition [6] 3.73% | RAM network inhibition [7] 5.82%

CC1CC(C)CN(S(=O)(=O)c2ccc(NC(=O)C3COc4ccccc4O3)cc2)C1 (configuration not stated)
inactive: growth inhibition [1] -14.1% | growth inhibition [2] -24.7% | viability increase [3] -7.35% | viability [4] 53.9% | viability [5] 54.7% | inhibition [6] 3.38% | RAM network inhibition [7] 2.76%

COc1ccc(N=C(C)C2=C(O)COC2=O)cc1
inactive: growth inhibition [1] -1.31% | growth inhibition [2] 5.13% | viability increase [3] -3.62% | viability [4] 97.6% | viability [5] 99% | inhibition [6] 1.12% | RAM network inhibition [7] 5.23%

COC(=O)C1=C(O)CSC1=Nc1cccc(C(F)(F)F)c1
inactive: growth inhibition [1] -1.75% | growth inhibition [2] 8.3% | viability increase [3] -0.93% | viability [4] 101% | viability [5] 96.3% | inhibition [6] 0.625% | RAM network inhibition [7] 3.1%

O=C(O)CCCC(=O)NCCCc1ccccc1
inactive: growth inhibition [1] -6.08% | growth inhibition [2] 3.99% | viability increase [3] -2.85% | viability [4] 98.5% | viability [5] 89.8% | inhibition [6] 1.02% | RAM network inhibition [7] 2.45%

Cc1cc(C)cc(N(CC(=O)NC2CC3CCC2C3)S(C)(=O)=O)c1 (configuration not stated)
inactive: growth inhibition [1] -11.4% | growth inhibition [2] -10.6% | viability increase [3] -0.31% | viability [4] 90.4% | viability [5] 88% | inhibition [6] -0.04% | RAM network inhibition [7] 2.79%

CCN1CCN(CCCNC(=O)Cn2cc3c(n2)CCCC3)CC1
inactive: growth inhibition [1] -5.34% | growth inhibition [2] 0.355% | viability increase [3] -1.2% | viability [4] 108% | viability [5] 97.2% | inhibition [6] 0.945% | RAM network inhibition [7] 0.76%

CC1(C)CC(=O)C2=C(C1)Nc1ccccc1NC2c1cccnc1 (configuration not stated)
inactive: growth inhibition [1] 7.14% | growth inhibition [2] 1.02% | viability increase [3] -3.43% | viability [4] 96.1% | viability [5] 93.6% | inhibition [6] -0.195% | RAM network inhibition [7] 0.21%

CC(C)c1ccc(NC(=O)C(c2ccccc2)N2CCOCC2)cc1 (configuration not stated)
inactive: growth inhibition [1] -0.695% | growth inhibition [2] 0.125% | viability increase [3] 1.44% | viability [4] 91.3% | viability [5] 83.6% | inhibition [6] 0.515% | RAM network inhibition [7] 0.47%

COC(=O)C(C)Sc1nnc(Cc2cc(=O)[nH]c(=O)[nH]2)n1-c1cccc(OC)c1 (configuration not stated)
inactive: growth inhibition [1] -7.95% | growth inhibition [2] -0.1% | viability increase [3] 0.21% | viability [4] 104% | viability [5] 108% | inhibition [6] 2.8% | RAM network inhibition [7] 3%

COc1cccc(C(=O)NCCn2ccc3ccccc32)c1
inactive: growth inhibition [1] -0.9% | growth inhibition [2] -3.15% | viability increase [3] -1.6% | viability [4] 95.3% | viability [5] 90.6% | inhibition [6] 0.825% | RAM network inhibition [7] 2.48%

COc1ccc(C2(O)CCN(C(=O)Cc3cccnc3)CC2)cc1
inactive: growth inhibition [1] -20.4% | growth inhibition [2] -12% | viability increase [3] 1.04% | viability [4] 99.3% | viability [5] 94.7% | inhibition [6] 1.03% | RAM network inhibition [7] 1.03%

Cc1ccc(C2CC(c3cccc(Br)c3)n3nc(N)nc3N2)cc1 (configuration not stated)
inactive: growth inhibition [1] 0.285% | growth inhibition [2] 22.3% | viability increase [3] -1.6% | viability [4] 68.2% | viability [5] 67.2% | inhibition [6] 1.82% | RAM network inhibition [7] 5.91%

Reference: PubChem BioAssay
